Assay outcomes (PubChem)
YB-1 expression: YB-1 expression inhibition; 30,000 compounds, 0.37% hits; U2OS, qRT-PCR YB-1 vs CDIP delta delta Cp, 16 h; active compounds read high; zero = DMSO, each unit about twofold; delta delta Cp (YB-1 minus CDIP) (no concentration beside the values);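 active means delta delta Cp rounded down to an integer at or above 3, about 3 SD of DMSO wells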;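 further: higher means less YB-1 transcript or more CDIP transcript relative to DMSO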
T cruzi HTS: intracellular Trypanosoma cruzi inhibition; intracellular Trypanosoma cruzi in host cells, plate reader; activity score (inhibition), % at 5.01 µM; 22,000 compounds, 4.9% hits; in the data active means activity score above about 55%; inconclusive means no clear call, values can overlap the other calls;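 further: parasites and compound incubated about four days before reading; 0% = median of neutral control wells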
INS-1E ATP HTS: preserves ATP levels in cytokine-treated INS-1E cells. INS-1E cytokine-induced death, ATP luminescence, 48 h; normalised: neutral wells 0, positive control 100. protection from cytokine-induced ATP loss, % at 10 µM. 20,000 compounds, 0.1% hits;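 active means mean replicate protection from cytokine-induced ATP loss at least 50% and at least 75% of replicates each reaching 50%; inconclusive means meets only one of the two criteria, mean or replicate share; inactive means fails both the mean and replicate share criteria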
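assay system = INS-1E rat insulinoma cells | amount = 8000 cells per well | medium = phenol-red-free RPMI with 5% fetal bovine serum | doses = one compound concentration, pin transfer | timing = 48 h cytokine plus compound treatment, 10 min reagent incubation | also added = IL-1β, TNF-α and IFN-γ cytokine mix | signal = CellTiter-Glo luminescence measuring cellular ATP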
The depositor's hits bear a star; ? = inconclusive; / = no result given. The full list was thinned out, with hits kept by preference.

SMILES	YB-1 expression	T cruzi HTS	INS-1E ATP HTS
COc1ccc(C#Cc2ccc3c(c2)[C@]2(C(=O)N3)[C@H](C(=O)NC[C@H](O)c3ccccc3)[C@H]3C(=O)O[C@H](c4ccccc4)[C@H](c4ccccc4)N3[C@@H]2c2ccccc2OCCO)cc1	-0.088	/	/
C[C@H](CO)N1C[C@H](C)[C@H](CN(C)S(=O)(=O)c2ccc(F)cc2)Oc2ncc(-c3cccc(F)c3)cc2C1=O	-0.17	28	/
COCCOC(=O)N1C(=O)[C@@]2(c3cc(C#Cc4ccc(OC)cc4)ccc31)[C@H](C(N)=O)[C@H]1C(=O)O[C@H](c3ccccc3)[C@H](c3ccccc3)N1[C@@H]2c1ccc(OCCO)cc1	-0.32	/	/
C[C@H](CO)N1C[C@H](C)[C@H](CN(C)Cc2ccc(-c3ccccc3)cc2)Oc2ccc(NC(=O)CCCCCC(=O)Nc3ccccc3N)cc2CC1=O	-0.12	73*	-10
O=C(NO)c1ccc(C(=O)N/N=C/c2cccc(B(O)O)c2)cc1	0.16	9	12
C[C@H](CO)N1C[C@H](C)[C@H](CN(C)Cc2ccncc2)Oc2ncc(-c3ccc(F)cc3)cc2C1=O	-0.18	7	/
COc1ccc2c(c1OC)C(=O)N1c3ccccc3N=C(c3ccc(Br)cc3)CC21 (centres undefined)	9.6*	/	/
Cc1noc(C)c1NC(=O)N(C)C[C@@H]1Oc2ncc(C#CC(C)(C)O)cc2C(=O)N([C@H](C)CO)C[C@@H]1C	-0.19	-20	/
Cc1ccc(/C=N/NC(=O)c2ccc(C(=O)NO)cc2)o1	-0.33	-3	6
C[C@H](CO)N1C[C@H](C)[C@H](CN(C)Cc2ccc3c(c2)OCO3)Oc2ncc(-c3cccc(C(F)(F)F)c3)cc2C1=O	0.31	62*	-13
CCOC(=O)c1ccc(-n2c(C)cc(C=C3C(=O)NC(=S)NC3=O)c2C)cc1	-0.073	/	/
C[C@H]1CN([C@@H](C)CO)C(=O)c2cc(NS(=O)(=O)c3cccs3)ccc2O[C@H]1CN(C)Cc1ccc(C(F)(F)F)cc1	-0.22	39	/
Cc1ccc(S(=O)(=O)Nc2ccc3c(c2)C(=O)N([C@@H](C)CO)C[C@H](C)[C@H](CN(C)C(=O)Nc2ccc(F)cc2)O3)cc1	-0.26	2	/
C[C@@H]1CN([C@@H](C)CO)C(=O)Cc2cc(NC(=O)Cc3cn(C)c4ccccc34)ccc2O[C@@H]1CN(C)Cc1ccc(C(F)(F)F)cc1	0.044	63*	0
C[C@H]1CN([C@@H](C)CO)C(=O)c2cccc(NC(=O)Nc3ccc(F)cc3)c2O[C@H]1CN(C)Cc1ccc(Cl)c(Cl)c1	0.19	-33	-12
Cc1onc(-c2ccccc2)c1C(=O)NC1C(=O)N2[C@@H]1SC(C)(C)[C@@H]2C(=O)O (some centres undefined)	0.016	/	/
CSC(=NC#N)/N=c1/nc(SC)n(C)n1C	0.091	/	/
Cc1cc(C(=O)Nc2cccc3c2O[C@@H](CN(C)Cc2ccc(C(=O)Nc4ccccc4N)cc2)[C@@H](C)CN([C@H](C)CO)C3=O)n(C)n1	-0.73	54	-15
O=C1/C(=C/c2ccc(O)cc2)SC(=S)N1CCc1ccccc1	-1.1	/	/
C[C@@H]1CN([C@H](C)CO)C(=O)c2cccc(NS(=O)(=O)c3ccc(F)cc3)c2O[C@@H]1CN(C)Cc1ccc(-c2ccccc2)cc1	0.19	34	-61
COc1ccc(S(=O)(=O)N(C)C[C@H]2Oc3c(NC(=O)Nc4ccc(C(F)(F)F)cc4)cccc3C(=O)N([C@@H](C)CO)C[C@@H]2C)cc1	-0.17	70*	-39
CC(=O)Oc1ccc2occ(C(=O)CCN(C)C)c2c1	-0.12	/	/
C[C@@H]1CCCCO[C@H](CN(C)S(=O)(=O)c2cccs2)[C@@H](C)CN([C@H](C)CO)C(=O)c2cc(NC(=O)Nc3ccc(C(F)(F)F)cc3)ccc2O1	0.093	62*	-15
C[C@@H]1CN([C@@H](C)CO)C(=O)c2cccc(NC(=O)c3ccc(-c4nccs4)cc3)c2O[C@H]1CN(C)CC1CCCCC1	0.088	64*	-43
C[C@@H]1CN([C@H](C)CO)C(=O)Cc2cc(NS(=O)(=O)c3cn(C)cn3)ccc2O[C@H]1CN(C)Cc1ccc(Cl)c(Cl)c1	-0.51	-3	1
SMILES	YB-1 expression	T cruzi HTS	INS-1E ATP HTS
C[C@@H]1CN([C@@H](C)CO)C(=O)c2cccc(NC(=O)Nc3ccccc3)c2O[C@@H]1CN(C)Cc1ccc(C(=O)O)cc1	0.18	-18	7
C[C@H]1CN([C@@H](C)CO)C(=O)Cc2cc(NS(C)(=O)=O)ccc2O[C@@H]1CN(C)Cc1ccc(Cl)c(Cl)c1	0.27	64*	3
C[C@H]1CN([C@@H](C)CO)C(=O)c2cc(NS(=O)(=O)c3ccccc3)ccc2O[C@@H]1CN(C)Cc1ccc(C(=O)O)cc1	-0.019	6	1
C[C@@H]1CCCCO[C@@H](CN(C)S(=O)(=O)c2ccccc2)[C@@H](C)CN([C@H](C)CO)C(=O)c2cc(NC(=O)Nc3ccc(C(F)(F)F)cc3)ccc2O1	-0.44	69*	-13
C[C@@H]1O[C@@H](Oc2ccc(-c3coc4cc(O[C@@H]5O[C@@H](C)[C@H](O)[C@@H](O)[C@H]5O)ccc4c3=O)cc2)[C@H](O)[C@H](O)[C@H]1O	-0.18	/	/
C[C@H](CO)N1C[C@H](C)[C@H](CN(C)Cc2ccc(Oc3ccccc3)cc2)Oc2ccc(NC(=O)CCC(F)(F)F)cc2CC1=O	0.15	22	-16
C[C@H]1CN([C@@H](C)CO)C(=O)c2cc(NC(=O)CCN3CCOCC3)ccc2O[C@H]1CN(C)Cc1ccc(Oc2ccccc2)cc1	0.2	-10	/
C[C@H](CO)N1C[C@H](C)[C@H](CN(C)Cc2ccc(Oc3ccccc3)cc2)Oc2c(NC(=O)C3CC3)cccc2C1=O	-0.26	-20	-16
CC(=O)O[C@@](C)(C(=O)/C=C/C(C)(C)O)[C@H]1[C@H](O)C[C@@]2(C)[C@@H]3CC=C4[C@@H](C=C(O[C@@H]5O[C@H](CO)[C@@H](O)[C@H](O)[C@H]5O[C@@H]5O[C@@H](C)[C@H](O)[C@@H](O)[C@H]5O)C(=O)C4(C)C)[C@]3(C)C(=O)C[C@]12C	1.6	/	/
C[C@@H]1CCCCO[C@@H](CN(C)C(=O)Nc2ccc(C(F)(F)F)cc2)[C@@H](C)CN([C@H](C)CO)C(=O)c2cc(NC(=O)NC3CCCCC3)ccc2O1	-0.066	76*	-16
Cc1noc(C)c1S(=O)(=O)Nc1ccc2c(c1)CC(=O)N([C@H](C)CO)C[C@@H](C)[C@@H](CN(C)Cc1ccc(Cl)c(Cl)c1)O2	0.19	61*	-28
C[C@H]1CN([C@@H](C)CO)C(=O)Cc2cc(NC(=O)Cc3cn(C)c4ccccc34)ccc2O[C@H]1CN(C)S(=O)(=O)c1ccc(Cl)cc1	-0.05	-2	-7
NCCOc1ccc(Cl)cc1	-0.012	/	/
C[C@@H]1CN([C@H](C)CO)C(=O)c2cccc(NC(=O)Nc3ccccc3)c2O[C@H]1CN(C)Cc1ccc(C(=O)Nc2ccccc2N)cc1	-0.0013	76*	4
